Results reported in ChEMBL document CHEMBL1155660, “Hyalodendrosides A and B, antifungal triterpenoid glycosides from a lignicolous hyphomycete, Hyalodendron species” (2000).
Converted amounts (≈) assume the structure as drawn.

Experiments:
Assay type in all cases: functional
Candida albicans [1] = test: Antifungal activity against Candida albicans MY1055 after 48 hrs in presence of 10% bovine serum albumin; details: MY1055, 48 h
Summary of the method: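 Microtiter broth dilution MIC in Synthetic Complete medium with 10% bovine serum albumin added. Log-phase inoculum set by A600 to an absorbance of 0.0014. Titration started at 256 µg/mL. Cells grown 48 h and endpoints read visually.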

Cryptococcus neoformans = test: Antifungal activity against Cryptococcus neoformans MY2062 after 48 hrs
Summary of the method: (§1)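 Broth microdilution MIC in microtiter format. Organisms grown in Synthetic Complete defined medium. Log-phase cells adjusted by A600 to an initial inoculum absorbance of 0.0014. […] Growth inhibition scored at 24 and 48 h, with visual endpoints.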

Saccharomyces cerevisiae = test: Antifungal activity against Saccharomyces cerevisiae MY2214 after 48 hrs; summary of the method: as §1
Aspergillus fumigatus = test: Antifungal activity against Aspergillus fumigatus MF5668 after 48 hrs; summary of the method: as §1
Candida albicans [2] = test: Antifungal activity against Candida albicans MY1055 after 48 hrs; details: MY1055, 48 h; summary of the method: as §1

Row | MIC (Candida albicans [1]) [µg/mL] | MIC (Cryptococcus neoformans) [µg/mL] | MIC (Saccharomyces cerevisiae) [µg/mL] | MIC (Aspergillus fumigatus) [µg/mL] | MIC (Candida albicans [2]) [µg/mL] | Compound
1 | 128 | > 256 | 128 (≈ 181 µM) | > 256 | 128 (≈ 181 µM) | CC(=O)O[C@@H]1C[C@]2(CO)[C@H]3CCC4=C5C(=O)CC6[C@H](C)CO[C@@H](O)C56CC[C@@]4(C)[C@]3(C)CC[C@H]2C(C)(C)[C@H]1O[C@@H]1O[C@H](CO)[C@@H](O)[C@H](O)[C@H]1O (stereo not given in full) [HYALODENDROSIDE A]
2 | 128 | 4 (≈ 5.91 µM) | 32 (≈ 47.3 µM) | 64 (≈ 94.6 µM) | 16 (≈ 23.6 µM) | CC(=O)O[C@@H]1C[C@]2(CO)[C@H]3CCC4=C5C(=O)C[C@@H](C(C)C)[C@@]5(C)CC[C@@]4(C)[C@]3(C)CC[C@H]2C(C)(C)[C@H]1O[C@@H]1O[C@H](CO)[C@@H](O)[C@H](O)[C@H]1O [HYALODENDROSIDE B]

Row | Compound | MIC (Candida albicans [1]) [µg/mL] | MIC (Cryptococcus neoformans) [µg/mL] | MIC (Saccharomyces cerevisiae) [µg/mL] | MIC (Aspergillus fumigatus) [µg/mL] | MIC (Candida albicans [2]) [µg/mL]
3 | C[C@@H]1[C@H](O)[C@@H](C)/C=C/C=C/C=C/C=C/C=C/C=C/C=C/[C@H](O[C@@H]2O[C@H](C)[C@@H](O)[C@H](N)[C@@H]2O)C[C@@H]2O[C@](O)(C[C@@H](O)C[C@@H](O)[C@H](O)CC[C@@H](O)C[C@@H](O)CC(=O)O[C@H]1C)C[C@H](O)[C@H]2C(=O)O [AMPHOTERICIN B] | 0.25 | 0.25 (≈ 0.271 µM) | 0.25 (≈ 0.271 µM) | 1 (≈ 1.08 µM) | 0.5 (≈ 0.541 µM)
